Experiment [1] deals with Rattus norvegicus. The experiment in a line: Estrogenic agonistic activity in bilaterally ovariectomized Sprague-Dawley rat assessed as uterine weight gain at 10 mg/kg, po once daily for three days measured on day 31 of age. It is filed as functional. The essentials: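 Immature rats dosed orally once daily for three consecutive days; vehicle-only group as control. Autopsy 24 h after last dose on day 31 of age: vaginal smear taken, uterus excised, blotted and weighed fresh. Vaginal opening, vaginal epithelial cornification and uterine weight increase scored; gain expressed as percent of vehicle control; means ± SEM, at least six per group.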

For experiment [2], the system named is Rattus norvegicus. The experiment in a line: Estrogenic antagonistic activity in bilaterally ovariectomized Sprague-Dawley rat assessed as inhibition of ethynylesterol-induced uterine weight at 10 mg/kg, po once daily for 3 days measured on day 31 of age. Type of experiment: functional. The essentials: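 Antagonism read as uterine fresh weight in rats given compound orally at 10 mg/kg/day alongside 17α-ethynylestradiol (0.02 mg/kg/day); inhibition expressed relative to the ethynylestradiol-only group; means ± SEM, at least six animals per group.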

Another experiment deals with MDA-MB-231. The experiment can be described thus: Antiproliferative activity against human MDA-MB-231 cells after 48 hrs by MTT assay. It is filed as functional, cell-based. The essentials: (§1)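 MTT assay: cells seeded at 1 × 10^4 per well in DMEM with 10% FBS, left 24 h at 37 °C in CO2; compounds diluted in medium added alongside vehicle control for 48 h; MTT (5 mg/mL) added for 4 h, formazan dissolved in DMSO, absorbance read at 540 nm; IC50 in µM.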
On the technique in general: Tetrazolium assays rely on reduction of a dye to a coloured formazan, in cell work by metabolically active cells.

For another experiment, the system named is HEK293. The experiment can be described thus: Antiproliferative activity against human HEK293 cells after 48 hrs by MTT assay. Type of experiment: cell-based. The conditions noted are these: HEK293, 48 h. In short, it runs like this: as §1
A further experiment deals with MCF7. The experiment in a line: Antiproliferative activity against human MCF7 cells after 48 hrs by MTT assay. It is filed as functional, cell-based. In short, it runs like this: as §1
Setting [3] is: Homo sapiens, MDA-MB-231, 48 h, read-out: IC50.
[4] abbreviates: Homo sapiens, MCF7, 48 h, read-out: IC50.

The source of these data is ChEMBL document CHEMBL1152595, “Synthesis and biological evaluation of 2,3,4-triarylbenzopyran derivatives as SERM and therapeutic agent for breast cancer” (Bioorg Med Chem, 2009).

The structures appear in SMILES notation.

As usually defined, the inhibition in vivo is the relative decrease from the control value, in per cent. In general, IC50 refers to the concentration at which inhibition is half-maximal. On to `Oc1ccc([C@@H]2Oc3ccccc3[C@H](c3ccc(OCCN4CCCCC4)cc3)[C@H]2c2ccccc2)cc1`, for which the Activity with Rattus norvegicus [1] was 28.2%. Moreover, the inhibition in vivo at 10 mg/kg in the experiment with Rattus norvegicus [2] amounted to 51.5%. The concentration for half-maximal inhibition (IC50) with MDA-MB-231 (setting [3]) stood at 8.65 µM; in the experiment on HEK293, 38.3 µM; with MCF7 (setting [4]), 7.79 µM.
In the same order, the values of `CC(=O)Oc1ccc([C@@H]2Oc3ccccc3[C@H](c3ccc(OCCCN(C)C)cc3)[C@H]2c2ccccc2)cc1` are 117.2%, 58.4%, 5.61 µM, 14 µM and 11 µM.
As to `COc1ccc2c(c1)OC(C)(C)C(c1ccccc1)C2c1ccc(OCCN2CCCC2)cc1` (centres undefined) [ORMELOXIFENE], in the experiment with Rattus norvegicus [1], the Activity is reported as 164.3%. Further, the inhibition in vivo at 10 mg/kg in the experiment with Rattus norvegicus [2] is 77.9%.
As to `CC(=O)Oc1ccc([C@@H]2Oc3ccccc3[C@H](c3ccc(OCCN4CCCCC4)cc3)[C@H]2c2ccccc2)cc1`, the Activity in the experiment on Rattus norvegicus [1] is listed as 171.4%. In addition, in the experiment with Rattus norvegicus [2], the inhibition in vivo at 10 mg/kg stood at 51.4%. For the same compound, the values for the concentration for half-maximal inhibition (IC50) in the experiment with MDA-MB-231 (setting [3]), with HEK293 and with MCF7 (setting [4]) were 14 µM, 29.8 µM and 16.8 µM, respectively.
With `O=C1c2ccccc2O[C@@H](c2ccc(OCCN3CCCC3)cc2)[C@@H]1c1ccccc1`, the Activity in the experiment with Rattus norvegicus [1] came to 13.17%. Also, in the experiment with Rattus norvegicus [2], the inhibition in vivo at 10 mg/kg came to 45.4%. For the same compound, the IC50 entry in the experiment on MDA-MB-231 (mda-mb-231) is “Not Active”; in the experiment on HEK293 it was 34 µM; in the experiment on MCF7 (mcf7), “Not Active”.
For the compound `CC(=O)Oc1ccc([C@@H]2Oc3ccccc3[C@H](c3ccc(OCCN4CCCCCC4)cc3)[C@H]2c2ccccc2)cc1`, the Activity with Rattus norvegicus [1] is 108.3%. In the experiment on Rattus norvegicus [2], the inhibition in vivo at 10 mg/kg was determined as 30.6%. Moreover, the 50% inhibitory concentration (IC50) entry was “Not Active” in the experiment with MDA-MB-231 (mda-mb-231), 88.6 µM in the experiment on HEK293 and “Not Active” in the experiment on MCF7 (mcf7).
In the case of `Oc1ccc([C@H]2c3ccccc3O[C@@H](c3ccc(O)cc3)[C@@H]2c2ccccc2)cc1`, in the experiment on Rattus norvegicus [1], the Activity is listed as 142.9%. In addition, the inhibition in vivo at 10 mg/kg with Rattus norvegicus [2] worked out at 21.2%. The concentration for half-maximal inhibition (IC50) entry in the experiment on MDA-MB-231 (mda-mb-231) is “Not Active”; with HEK293, more than 500 µM; with MCF7 (mcf7), “Not Active”.
In the case of `CCN(CC)CCOc1ccc([C@H]2c3ccccc3O[C@@H](c3ccc(OC(C)=O)cc3)[C@@H]2c2ccccc2)cc1`, the Activity in the experiment on Rattus norvegicus [1] was 41.2%. Besides, in the experiment with Rattus norvegicus [2], the inhibition in vivo at 10 mg/kg turned out to be 59.3%. The IC50 result in the experiment on MDA-MB-231 (mda-mb-231) is “Not Active”; in the experiment with HEK293, 16.1 µM; in the experiment on MCF7 (setting [4]) it was 11.7 µM.
Turning to `CC(C)N(CCOc1ccc([C@H]2c3ccccc3O[C@@H](c3ccc(O)cc3)[C@@H]2c2ccccc2)cc1)C(C)C`, the Activity in the experiment with Rattus norvegicus [1] is reported as 225%. In addition, the inhibition in vivo at 10 mg/kg in the experiment on Rattus norvegicus [2] is 69%. In addition, the half-maximal inhibitory concentration (IC50) with MDA-MB-231 (setting [3]) is 7.48 µM; in the experiment with HEK293, 20.5 µM; in the experiment on MCF7 (setting [4]) it was 6.97 µM.
As for `CC(=O)Oc1ccc([C@@H]2Oc3ccccc3[C@H](c3ccc(OCCN(C(C)C)C(C)C)cc3)[C@H]2c2ccccc2)cc1`, in the experiment on Rattus norvegicus [1], the Activity was determined as 146.6%. Moreover, the inhibition in vivo at 10 mg/kg in the experiment on Rattus norvegicus [2] came to 73.9%. Further, the half-inhibitory concentration (IC50) entry with MDA-MB-231 (mda-mb-231) and in the experiment with MCF7 (mcf7) was “Not Active” in each case.
In the case of `Oc1ccc([C@@H]2Oc3ccccc3[C@H](c3ccc(OCCN4CCCC4)cc3)[C@H]2c2ccccc2)cc1`, in the experiment on Rattus norvegicus [1], the Activity came to 11.25%. Moreover, the inhibition in vivo at 10 mg/kg in the experiment on Rattus norvegicus [2] was found to be 69.2%. The IC50 in the experiment on MDA-MB-231 (setting [3]) came to 17.8 µM; in the experiment with HEK293, 36.3 µM; with MCF7 (setting [4]), 18.4 µM.
Regarding `CC/C(=C(\c1ccccc1)c1ccc(OCCN(C)C)cc1)c1ccccc1` [TAMOXIFEN], the Activity in the experiment on Rattus norvegicus [1] is reported as 208.8%. The inhibition in vivo at 10 mg/kg in the experiment with Rattus norvegicus [2] was found to be 27.4%. Further, the IC50 worked out at 9.86 µM in the experiment with MDA-MB-231 (setting [3]) and 7.65 µM in the experiment on MCF7 (setting [4]).
On to `OC1c2ccccc2O[C@@H](c2ccc(OCCN3CCCC3)cc2)[C@@H]1c1ccccc1` (some centres undefined), for which, in the experiment with Rattus norvegicus [1], the Activity was 124.5%. In addition, in the experiment with Rattus norvegicus [2], the inhibition in vivo at 10 mg/kg amounted to 29%. The half-inhibitory concentration (IC50) entry in the experiment on MDA-MB-231 (mda-mb-231) and in the experiment on MCF7 (mcf7) was “Not Active” throughout.
Turning to `CC(=O)Oc1ccc([C@@H]2Oc3ccccc3[C@H](c3ccc(O)cc3)[C@H]2c2ccccc2)cc1`, the Activity in the experiment on Rattus norvegicus [1] was determined as 105.18%. Also, the inhibition in vivo at 10 mg/kg in the experiment on Rattus norvegicus [2] is 4.2%. Moreover, the figures for the IC50 entry in the experiment with MDA-MB-231 (mda-mb-231), with HEK293 and in the experiment with MCF7 (mcf7) were “Not Active”, more than 100 µM and “Not Active”, respectively.
